Reference: ChEMBL document CHEMBL4316612, “Synthesis of novel dihydrotriazine derivatives bearing 1,3-diaryl pyrazole moieties as potential antibacterial agents” (Bioorg Med Chem Lett, 2019)
In brackets after ≈: the same amount, converted by molar mass.

What was measured:
Escherichia coli = assay: Antibacterial activity against Escherichia coli KCTC 1924 after 24 hrs by microtiter ELISA; assay type: functional; conditions: KCTC 1924, 24 h
Summary of the method: (§1)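 Two-fold serial broth dilution in Mueller-Hinton broth, final 64-0.25 µg/mL; compounds in DMSO (final ≤0.05%). Mid-log cultures diluted 1000-fold, inoculum 10^5 CFU/mL; oxacillin and norfloxacin as positive controls. After 24 h at 37 °C, growth read at 650 nm on a microtiter ELISA reader; MIC = lowest level giving complete growth inhibition. Run three times.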

Staphylococcus aureus [1] = assay: Antibacterial activity against methicillin-resistant Staphylococcus aureus CCARM 3506 after 24 hrs by microtiter ELISA; assay type: functional; conditions: CCARM 3506, 24 h
Summary of the method: (§2)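 Broth microdilution MIC. Bacteria grown to mid-log phase in Mueller-Hinton broth, diluted 1000-fold, and inoculated at 10^5 CFU/mL. Compounds in DMSO (final ≤0.05%) were given as two-fold serial dilutions, final 64-0.25 µg/mL. Plates were incubated 24 h at 37 °C and growth read at 650 nm. MIC is the lowest concentration giving complete growth inhibition. Three independent experiments; oxacillin and norfloxacin served as positive controls.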

Staphylococcus aureus [2] = assay: Antibacterial activity against quinolone-resistant Staphylococcus aureus CCARM 3505 after 24 hrs by microtiter ELISA; assay type: functional; conditions: CCARM 3505, 24 h; summary of the method: as §2
Streptococcus mutans = assay: Antibacterial activity against Streptococcus mutans 3289 after 24 hrs by microtiter ELISA; assay type: functional; conditions: Streptococcus mutans, 3289, 24 h; summary of the method: as §1
Staphylococcus aureus [3] = assay: Antibacterial activity against Staphylococcus aureus RN4220 after 24 hrs by microtiter ELISA; assay type: functional; conditions: RN4220, 24 h; summary of the method: as §2
Staphylococcus aureus [4] = assay: Antibacterial activity against methicillin-resistant Staphylococcus aureus CCARM 3167 after 24 hrs by microtiter ELISA; assay type: functional; conditions: CCARM 3167, 24 h; summary of the method: as §2
Staphylococcus aureus [5] = assay: Antibacterial activity against quinolone-resistant Staphylococcus aureus CCARM 3519 after 24 hrs by microtiter ELISA; assay type: functional; conditions: CCARM 3519, 24 h; summary of the method: as §2
Candida albicans = assay: Antifungal activity against Candida albicans 7535 after 24 hrs by microtiter ELISA; assay type: functional; conditions: Candida albicans, 7535, 24 h; summary of the method: as §1
L02 = assay: Cytotoxicity against human L02 cells assessed as inhibition of cell growth measured after 24 hrs by MTT assay; assay type: cell-based; conditions: L02, 24 h
Summary of the method: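 L02 normal human liver cells seeded at 1.8 × 10^4 cells/well in DMEM with 10% FBS and antimycotic. Exposed 24 h at 37 °C, 5% CO2 to 200-1.625 µM, compounds in 10% DMSO. MTT (2.5 mg/mL) added for 4 h, formazan dissolved in DMSO, OD at 570 nm. Untreated cells as negative control; IC50 = 50% growth inhibition; triplicate.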

| SMILES | MIC (Escherichia coli) [µg/mL] | MIC (Staphylococcus aureus [1]) [µg/mL] | MIC (Staphylococcus aureus [2]) [µg/mL] | MIC (Streptococcus mutans) [µg/mL] | MIC (Staphylococcus aureus [3]) [µg/mL] | MIC (Staphylococcus aureus [4]) [µg/mL] | MIC (Staphylococcus aureus [5]) [µg/mL] | MIC (Candida albicans) [µg/mL] | IC50 (L02) [µM] |
| --- | --- | --- | --- | --- | --- | --- | --- | --- | --- |
| COc1c(N2CCNC(C)C2)c(F)cc2c(=O)c(C(=O)O)cn(C3CC3)c12 (stereo not given) [GATIFLOXACIN] | 2 (≈ 5.33 µM) | 2 (≈ 5.33 µM) | 8 (≈ 21.3 µM) | 0.25 (≈ 0.666 µM) | 0.25 (≈ 0.666 µM) | 2 (≈ 5.33 µM) | 4 (≈ 10.7 µM) |  |  |
| CN(C)C1=NC(c2cn(-c3ccc([N+](=O)[O-])cc3[N+](=O)[O-])nc2-c2ccccc2Cl)N=C(N)N1 (stereo not given) | 32 (≈ 66.1 µM) | 64 (≈ 132 µM) | 32 (≈ 66.1 µM) | 64 (≈ 132 µM) | 32 (≈ 66.1 µM) | 32 (≈ 66.1 µM) | 64 (≈ 132 µM) | 64 (≈ 132 µM) |  |
| NC1=NC(c2cn(-c3ccc([N+](=O)[O-])cc3)nc2-c2ccc(Cl)cc2Cl)N=C(N2CCOCC2)N1 (stereo not given) | 4 (≈ 7.76 µM) | 2 (≈ 3.88 µM) | 4 (≈ 7.76 µM) | 8 (≈ 15.5 µM) | 2 (≈ 3.88 µM) | 2 (≈ 3.88 µM) | 4 (≈ 7.76 µM) | 4 (≈ 7.76 µM) | > 100 |
| CN(C)C1=NC(c2cn(-c3ccc([N+](=O)[O-])cc3[N+](=O)[O-])nc2-c2ccccc2Br)N=C(N)N1 (stereo not given) | 32 (≈ 60.6 µM) | 32 (≈ 60.6 µM) | 32 (≈ 60.6 µM) | 32 (≈ 60.6 µM) | 32 (≈ 60.6 µM) | 32 (≈ 60.6 µM) | 64 (≈ 121 µM) | 64 (≈ 121 µM) |  |
| OC(Cn1cncn1)(Cn1cncn1)c1ccc(F)cc1F [FLUCONAZOLE] |  |  |  |  |  |  |  | 1 (≈ 3.27 µM) |  |
| COc1cccc(-c2nn(-c3ccc([N+](=O)[O-])cc3[N+](=O)[O-])cc2C2N=C(N)NC(N(C)C)=N2)c1 (stereo not given) | 32 (≈ 66.7 µM) | 32 (≈ 66.7 µM) | 64 (≈ 133 µM) | 64 (≈ 133 µM) | 32 (≈ 66.7 µM) | 32 (≈ 66.7 µM) | 64 (≈ 133 µM) | 32 (≈ 66.7 µM) |  |
| CN(C)C1=NC(c2cn(-c3ccccc3)nc2-c2cccc(Cl)c2)N=C(N)N1 (stereo not given) | 8 (≈ 20.3 µM) | 16 (≈ 40.6 µM) | 32 (≈ 81.2 µM) | 16 (≈ 40.6 µM) | 4 (≈ 10.2 µM) | 16 (≈ 40.6 µM) | 32 (≈ 81.2 µM) | 8 (≈ 20.3 µM) |  |
| CCC(C)n1ncn(-c2ccc(N3CCN(c4ccc(OCC5COC(Cn6cncn6)(c6ccc(Cl)cc6Cl)O5)cc4)CC3)cc2)c1=O (stereo not given) [ITRACONAZOLE] |  |  |  |  |  |  |  | 0.6 (≈ 0.85 µM) |  |
| CN(C)C1=NC(c2cn(-c3ccc([N+](=O)[O-])cc3[N+](=O)[O-])nc2-c2ccc(F)cc2)N=C(N)N1 (stereo not given) | 32 (≈ 68.5 µM) | 32 (≈ 68.5 µM) | 64 (≈ 137 µM) | 32 (≈ 68.5 µM) | 32 (≈ 68.5 µM) | 32 (≈ 68.5 µM) | 64 (≈ 137 µM) | 32 (≈ 68.5 µM) |  |
| CCn1cc(C(=O)O)c(=O)c2cc(F)c(N3CCNCC3)cc21 [NORFLOXACIN] |  | 4 (≈ 12.5 µM) | > 64 |  |  | 8 (≈ 25.1 µM) | > 64 |  |  |
| NC1=NC(c2cn(-c3ccc([N+](=O)[O-])cc3[N+](=O)[O-])nc2-c2ccc(Cl)cc2Cl)N=C(N2CCOCC2)N1 (stereo not given) | 8 (≈ 14.3 µM) | 8 (≈ 14.3 µM) | 8 (≈ 14.3 µM) | 16 (≈ 28.6 µM) | 16 (≈ 28.6 µM) | 8 (≈ 14.3 µM) | 16 (≈ 28.6 µM) | 8 (≈ 14.3 µM) |  |
| NC1=NC(c2cn(-c3ccccc3)nc2-c2ccc(Br)cc2)N=C(N2CCOCC2)N1 (stereo not given) | 16 (≈ 33.3 µM) | 4 (≈ 8.33 µM) | 16 (≈ 33.3 µM) | 32 (≈ 66.6 µM) | 8 (≈ 16.7 µM) | 8 (≈ 16.7 µM) | 8 (≈ 16.7 µM) | 16 (≈ 33.3 µM) |  |
| CN(C)C1=NC(c2cn(-c3ccc([N+](=O)[O-])cc3[N+](=O)[O-])nc2-c2cccc(Cl)c2)N=C(N)N1 (stereo not given) | 8 (≈ 16.5 µM) | 4 (≈ 8.27 µM) | 4 (≈ 8.27 µM) | 8 (≈ 16.5 µM) | 4 (≈ 8.27 µM) | 4 (≈ 8.27 µM) | 16 (≈ 33.1 µM) | 8 (≈ 16.5 µM) |  |
| NC1=NC(c2cn(-c3ccc([N+](=O)[O-])cc3[N+](=O)[O-])nc2-c2ccccc2[N+](=O)[O-])N=C(N2CCOCC2)N1 (stereo not given) | > 64 | > 64 | > 64 | > 64 | > 64 | > 64 | > 64 | > 64 |  |
| NC1=NC(c2cn(-c3ccc([N+](=O)[O-])cc3[N+](=O)[O-])nc2-c2ccccc2F)N=C(N2CCOCC2)N1 (stereo not given) | 64 (≈ 126 µM) | 32 (≈ 62.8 µM) | 64 (≈ 126 µM) | > 64 | 64 (≈ 126 µM) | 64 (≈ 126 µM) | 64 (≈ 126 µM) | 64 (≈ 126 µM) |  |
| COc1c(N2C[C@@H]3CCCN[C@@H]3C2)c(F)cc2c(=O)c(C(=O)O)cn(C3CC3)c12 [MOXIFLOXACIN] |  |  |  | 0.25 (≈ 0.623 µM) | 0.25 (≈ 0.623 µM) |  | 4 (≈ 9.96 µM) |  |  |
